From ChEMBL document CHEMBL4311977, “Design and synthesis of parthenolide and 5-fluorouracil conjugates as potential anticancer agents against drug resistant hepatocellular carcinoma” (Eur J Med Chem, 2019)
Structures can show the parent of a compound that is named as a salt.

Assays:
Bel7402/5-FU [1] = experiment: Induction of apoptosis in human Bel7402/5-FU assessed as viable cells at 5 uM incubated for 48 hrs by annexinV-FITC/propidium iodide staining based flow cytometry (reference value: 96.9 %)
Bel7402/5-FU [2] = experiment: Antiproliferative activity against human Bel7402/5-FU incubated for 72 hrs by MTT assay; assay type: functional, cell-based
Summary of the method: (§1)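 Bel-7402 and its 5-FU-resistant subline were kept in RPMI-1640 with 10% FBS and 1% penicillin/streptomycin at 37 °C under 5% CO2. Cells were seeded at 5000 per well and left for 12 h, then exposed to a concentration series for 72 h. MTT stock (5 mg/mL) was added for 4 h and the product dissolved in DMSO. OD was read at 570 nm and IC50 obtained by curve fitting.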

Bel7402/5-FU [3] = experiment: Induction of apoptosis in human Bel7402/5-FU assessed as late apoptotic cells at 5 uM incubated for 48 hrs by annexinV-FITC/propidium iodide staining based flow cytometry (reference value: 0.945 %)
Bel-7402 = experiment: Antiproliferative activity against human Bel7402 incubated for 72 hrs by MTT assay; assay type: functional, cell-based; settings: Bel-7402, 72 h
Summary of the method: as §1

Bel7402/5-FU [4] = experiment: Induction of apoptosis in human Bel7402/5-FU assessed as early apoptotic cells at 5 uM incubated for 48 hrs by annexinV-FITC/propidium iodide staining based flow cytometry (reference value: 20.1 %)
Bel7402/5-FU [5] = experiment: Induction of apoptosis in human Bel7402/5-FU assessed as necrotic cells at 5 uM incubated for 48 hrs by annexinV-FITC/propidium iodide staining based flow cytometry (reference value: 0.157 %)
[6] = Oral bioavailability in mouse at 100 mg/kg; assay type: ADME, organism-based; settings: in vivo
[7] = Oral bioavailability in canine at 100 mg/kg; assay type: ADME, organism-based, Canis lupus familiaris; settings: dog, in vivo

| SMILES | IC50 (Bel7402/5-FU [2]) [µM] | IC50 (Bel-7402) [µM] | further results |
| --- | --- | --- | --- |
| O=c1[nH]cc(F)c(=O)[nH]1 [FLUOROURACIL] | > 400 | 7.36 | viability at 5 µM (Bel7402/5-FU [1]): 27.4%; Activity (Bel7402/5-FU [3]): 0.073%; Activity (Bel7402/5-FU [4]): 1.85%; Activity (Bel7402/5-FU [5]): 2.164% |
| C=C1C(=O)O[C@H]2[C@H]1CC/C(COC(=O)Cn1cc(F)c(=O)n(Cc3cccc(F)c3)c1=O)=C\CC[C@@]1(C)O[C@@H]21 | 3.7 | 2.53 |  |
| C/C1=C\CC[C@@]2(C)O[C@H]2[C@H]2OC(=O)[C@@H](CN(C)C)[C@@H]2CC1 |  |  | bioavailability [6]: 70%; bioavailability [7]: 70% |
| C=C1C(=O)O[C@H]2[C@H]1CC/C(COC(=O)Cn1cc(F)c(=O)n(Cc3c(F)cccc3F)c1=O)=C\CC[C@@]1(C)O[C@@H]21 | 4.98 | 4.5 |  |
| C=C1C(=O)O[C@H]2[C@H]1CC/C(COC(=O)Cn1cc(F)c(=O)n(Cc3ccc(Br)cc3)c1=O)=C\CC[C@@]1(C)O[C@@H]21 | 3.24 | 2.67 |  |
| C=C1C(=O)O[C@H]2[C@H]1CC/C(Cn1cc(Cn3cc(F)c(=O)[nH]c3=O)nn1)=C\CC[C@@]1(C)O[C@@H]21 | > 20 | > 20 |  |
| C=C1C(=O)O[C@H]2[C@H]1CC/C(COC(=O)CCC(=O)OCn1cc(F)c(=O)[nH]c1=O)=C\CC[C@@]1(C)O[C@@H]21 | > 20 | > 20 |  |
| C=C1C(=O)O[C@H]2[C@H]1CC/C(COC(=O)Cn1cc(F)c(=O)n(Cc3ccccc3F)c1=O)=C\CC[C@@]1(C)O[C@@H]21 | 3.83 | 3.77 |  |
| C=C1C(=O)O[C@@H]2C3O[C@]3(C)CC/C=C(\C)CC[C@@H]12 (stereo partly drawn) | 13 | 8.62 | viability at 5 µM (Bel7402/5-FU [1]): 94.3%; Activity (Bel7402/5-FU [3]): 2.52%; Activity (Bel7402/5-FU [4]): 1.75%; Activity (Bel7402/5-FU [5]): 1.29% |
| C=C1C(=O)O[C@H]2[C@H]1CC/C(Cn1cc(Cn3cc(F)c(=O)n(Cc4ccccc4)c3=O)nn1)=C\CC[C@@]1(C)O[C@@H]21 | 8.84 | 9.16 |  |
| C=C1C(=O)O[C@H]2[C@H]1CC/C(COC(=O)Cn1cc(F)c(=O)n(Cc3ccc(F)cc3)c1=O)=C\CC[C@@]1(C)O[C@@H]21 |  | 2.73 |  |
| C=C1C(=O)O[C@H]2[C@H]1CC/C(COC(=O)Cn1cc(F)c(=O)n(Cc3ccc(Cl)cc3)c1=O)=C\CC[C@@]1(C)O[C@@H]21 | 2.42 | 2.56 |  |
| C=C1C(=O)O[C@H]2[C@H]1CC/C(COC(=O)Cn1cc(F)c(=O)[nH]c1=O)=C\CC[C@@]1(C)O[C@@H]21 | > 20 | > 20 |  |
| C=C1C(=O)O[C@H]2[C@H]1CC/C(COC(=O)Cn1cc(F)c(=O)n(Cc3cc(F)ccc3F)c1=O)=C\CC[C@@]1(C)O[C@@H]21 | 4.61 | 3.06 |  |
| C=C1C(=O)O[C@H]2[C@H]1CC/C(COC(=O)Cn1cc(F)c(=O)n(CCC)c1=O)=C\CC[C@@]1(C)O[C@@H]21 | 9.11 | 8.58 |  |
| C=C1C(=O)O[C@H]2[C@H]1CC/C(COC(=O)Cn1cc(F)c(=O)n(Cc3ccc(F)cc3F)c1=O)=C\CC[C@@]1(C)O[C@@H]21 | 5.01 | 3.67 |  |
| C=C1C(=O)O[C@H]2[C@H]1CC/C(COC(=O)Cn1cc(F)c(=O)n(C)c1=O)=C\CC[C@@]1(C)O[C@@H]21 | 11.7 | 9.4 |  |
| C=C1C(=O)O[C@H]2[C@H]1CC/C(COC(=O)CCC(=O)N1CCN(C(=O)Cn3cc(F)c(=O)n(Cc4ccccc4)c3=O)CC1)=C\CC[C@@]1(C)O[C@@H]21 | > 20 | > 20 |  |
| C=C1C(=O)O[C@H]2[C@H]1CC/C(Cn1cc(Cn3cc(F)c(=O)n(Cc4ccc(F)cc4)c3=O)nn1)=C\CC[C@@]1(C)O[C@@H]21 | 4.86 | 4.91 |  |
| C=C1C(=O)O[C@H]2[C@H]1CC/C(COC(=O)CCC(=O)NCCCCCCNC(=O)Cn1cc(F)c(=O)n(Cc3ccccc3)c1=O)=C\CC[C@@]1(C)O[C@@H]21 | 16.2 | 18.3 |  |
| C=C1C(=O)O[C@H]2[C@H]1CC/C(COC(=O)Cn1cc(F)c(=O)n(Cc3ccc(F)c(F)c3)c1=O)=C\CC[C@@]1(C)O[C@@H]21 | 4.48 | 2.7 |  |
| COc1cccc2c1C(=O)c1c(O)c3c(c(O)c1C2=O)C[C@@](O)(C(=O)CO)C[C@@H]3O[C@H]1C[C@H](N)[C@H](O)[C@H](C)O1 [DOXORUBICIN HYDROCHLORIDE] | 8.36 |  |  |
| C=C1C(=O)O[C@H]2[C@H]1CC/C(COC(=O)CCC(=O)N1CCN(C(=O)Cn3cc(F)c(=O)[nH]c3=O)CC1)=C\CC[C@@]1(C)O[C@@H]21 | > 20 | > 20 |  |
| C=C1C(=O)O[C@H]2[C@H]1CC/C(COC(=O)Cn1cc(F)c(=O)n(Cc3ccccc3)c1=O)=C\CC[C@@]1(C)O[C@@H]21 | 4.27 | 3.98 |  |
| C=C1C(=O)O[C@H]2[C@H]1CC/C(COC(=O)Cn1cc(F)c(=O)n(Cc3ccc([N+](=O)[O-])cc3)c1=O)=C\CC[C@@]1(C)O[C@@H]21 | 4.34 | 4.07 |  |
| C=C1C(=O)O[C@H]2[C@H]1CC/C(COC(=O)CCC(=O)NCCCCCCNC(=O)Cn1cc(F)c(=O)[nH]c1=O)=C\CC[C@@]1(C)O[C@@H]21 | > 20 | > 20 |  |
